Source: ChEMBL document CHEMBL4834402, “Discovery of TAK-981, a First-in-Class Inhibitor of SUMO-Activating Enzyme for the Treatment of Cancer” (J Med Chem, 2021)
Calls of active or inactive are those of the source. The rule behind the calls is not given here.

What was measured:
[1] = Dissociation constant , pKa of the compound; assay type: physicochemical
[2] = AUC in rat plasma at 1 mg/kg, iv; assay type: ADME, organism-based; parameters: dose 1 mg/kg
[3] = target: SUMO-activating enzyme (Homo sapiens) (UniProt Q9UBE0+Q9UBT2); assay: Inhibition of SAE in human HCT116 cells xenografted in NCr nude mouse assessed as improvement in SUMO-inhibitor adduct durability at 50 mg/kg, iv and measured up to 16 hrs by mass spectrometry; assay type: organism-based; conditions: HCT-116
In short: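 Single IV dose at t = 0 to female Ncr nude mice bearing HCT-116 tumors, n = 3 per time point. Tumors harvested 2, 4, 8 and 16 h post-injection. Read-out is the adduct/SAE ratio: quantity of SUMO-compound adduct over quantity of total SAE enzyme, both measured by mass spectrometry. Values are averaged per time point.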

[4] = AUC in rat blood at 1 mg/kg, iv; assay type: ADME, organism-based; parameters: dose 1 mg/kg
SUMO-activating enzyme = SUMO-activating enzyme (Homo sapiens, UniProt Q9UBT2); assay: Inhibition of SAE in human HCT116 cells assessed as reduction in redistribution of SUMO2/3 proteins from nucleus to cytosol incubated for 4 hrs by immunofluorescence assay; assay type: cell-based, HCT-116
In short: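 HCT-116 cells exposed to compound across a concentration range for 4 h, then stained with anti-SUMO2/3 monoclonal antibody. Automated imaging scored the nuclear (inner) to cytoplasmic (outer) SUMO2/3 ratio. IC50 taken from the dose response.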

[5] = AUC in rat plasma at 10 mg/kg, po; assay type: ADME, organism-based; parameters: dose 10 mg/kg
Carbonic anhydrase 1 = Carbonic anhydrase 1 (Homo sapiens, UniProt P00915); assay: Inhibition of human erythrocyte CA1 using fluorescein diacetate as substrate at […] by fluorometric esterase assay
OCI-Ly10 = assay: Antitumor activity against human OCI-Ly10 cells xenografted in CB17 SCID mouse assessed as tumor growth inhibition at 50 mg/kg, iv administered thrice per week for 21 days and measured twice weekly; assay type: functional, organism-based; conditions: time 21.0 day
In short: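 Female CB17 SCID mice carrying OCI-Ly10 tumors (~200 mm3) were randomized, n = 8/group, with treatment from Day 1. Schedules were QD x21 (Days 1–21) or QD x3/week (three consecutive dosing days, four off). Tumor volume was measured twice weekly.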

Carbonic anhydrase 1, sequence (P00915 whole entry): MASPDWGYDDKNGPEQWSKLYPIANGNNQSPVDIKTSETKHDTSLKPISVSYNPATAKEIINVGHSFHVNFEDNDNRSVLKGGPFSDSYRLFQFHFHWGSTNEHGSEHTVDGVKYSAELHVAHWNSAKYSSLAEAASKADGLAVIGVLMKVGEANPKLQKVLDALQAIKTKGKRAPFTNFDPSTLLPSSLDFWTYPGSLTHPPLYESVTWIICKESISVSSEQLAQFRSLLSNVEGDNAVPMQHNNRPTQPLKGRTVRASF
SUMO-activating enzyme, sequence (Q9UBE0 whole entry): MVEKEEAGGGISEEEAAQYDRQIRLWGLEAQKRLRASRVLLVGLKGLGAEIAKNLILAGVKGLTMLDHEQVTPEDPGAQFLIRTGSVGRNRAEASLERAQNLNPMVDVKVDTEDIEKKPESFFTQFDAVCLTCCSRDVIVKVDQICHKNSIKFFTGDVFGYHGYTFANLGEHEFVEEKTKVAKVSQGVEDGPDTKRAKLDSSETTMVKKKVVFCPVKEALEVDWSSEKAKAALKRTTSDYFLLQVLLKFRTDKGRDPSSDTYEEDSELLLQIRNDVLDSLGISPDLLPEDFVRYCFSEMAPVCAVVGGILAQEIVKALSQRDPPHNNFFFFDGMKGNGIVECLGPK
SUMO-activating enzyme, sequence (Q9UBT2 whole entry): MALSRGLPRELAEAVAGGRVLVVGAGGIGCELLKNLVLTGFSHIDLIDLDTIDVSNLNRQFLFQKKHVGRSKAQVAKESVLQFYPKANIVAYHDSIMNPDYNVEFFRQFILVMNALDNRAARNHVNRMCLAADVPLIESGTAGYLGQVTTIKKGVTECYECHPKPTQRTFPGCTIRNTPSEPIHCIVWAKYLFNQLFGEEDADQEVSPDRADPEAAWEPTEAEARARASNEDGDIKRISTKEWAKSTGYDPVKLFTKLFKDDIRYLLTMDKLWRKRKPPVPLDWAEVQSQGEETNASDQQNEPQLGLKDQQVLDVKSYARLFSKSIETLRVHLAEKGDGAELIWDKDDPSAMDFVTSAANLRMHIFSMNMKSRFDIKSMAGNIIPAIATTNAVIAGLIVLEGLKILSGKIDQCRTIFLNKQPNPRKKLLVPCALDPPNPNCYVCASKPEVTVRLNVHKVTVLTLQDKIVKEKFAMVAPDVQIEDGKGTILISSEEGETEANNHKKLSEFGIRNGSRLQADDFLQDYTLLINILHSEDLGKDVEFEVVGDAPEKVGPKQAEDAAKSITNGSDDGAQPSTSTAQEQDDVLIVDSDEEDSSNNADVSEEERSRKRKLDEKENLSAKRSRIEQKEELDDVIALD

pKa [1]: 3.6
AUC [2]: 0.5 µM·h
AUC [4]: 31.2 µM·h
AUC [5]: 0.3 µM·h
IC50 (Carbonic anhydrase 1): 90 nM
SMILES: Cc1sc(C(=O)c2cncnc2N[C@@H]2C[C@H](COS(N)(=O)=O)[C@@H](O)C2)cc1[C@@H]1NCCc2ccc(Cl)cc21
inhibition [3]: Active
IC50 (SUMO-activating enzyme): 15 nM
Activity (OCI-Ly10): Active
